Data published in ChEMBL document CHEMBL1135439, “Imidazo[2,1-i]purin-5-ones and related tricyclic water-soluble purine derivatives: potent A(2A)- and A(3)-adenosine receptor antagonists” (J Med Chem, 2002).
Values after ≈ are worked out from the molar mass of the structure shown.

What was measured:
Adenosine receptor A1 [1] = target: T1, Adenosine receptor A1 (Rattus norvegicus, UniProt P25099); assay type: cell membranes, Brain
T1 sequence (P25099 whole entry): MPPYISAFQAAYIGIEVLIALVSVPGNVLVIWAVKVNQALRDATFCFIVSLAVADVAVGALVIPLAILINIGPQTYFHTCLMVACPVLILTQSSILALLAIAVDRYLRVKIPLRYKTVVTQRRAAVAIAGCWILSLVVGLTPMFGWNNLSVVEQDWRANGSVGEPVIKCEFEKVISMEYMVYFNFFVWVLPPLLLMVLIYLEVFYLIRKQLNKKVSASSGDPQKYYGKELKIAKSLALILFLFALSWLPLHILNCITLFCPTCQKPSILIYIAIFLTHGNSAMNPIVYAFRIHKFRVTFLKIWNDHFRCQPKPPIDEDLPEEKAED

Adenosine receptor A2a [2] = target: T2, Adenosine receptor A2a (Rattus norvegicus, UniProt P30543); assay: Binding affinity to the adenosine A2A receptor by displacement of [3H]CGS-21680 in rat brain striatal membrane; assay type: cell membranes
Adenosine receptor A1 [3] = target: T1, Adenosine receptor A1; assay: (§1) Inhibition against Adenosine A1 receptor of rat fat cell membranes (functional antagonist activity)
Procedure, shortened: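 Adenylate cyclase assay in rat fat cell membranes measuring antagonism of R-PIA-elicited AC inhibition. KB was obtained from the Schild equation, using the ratio of R-PIA IC50 values with and without antagonist.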

Adenosine receptor A3 = target: T3, Adenosine receptor A3 (Homo sapiens, UniProt P0DMS8); assay: Binding affinity against human recombinant Adenosine A3 receptor stably expressed in HEK293 cells by displacing [125I]AB-MECA radioligand; assay type: cell-based
T3 sequence (P0DMS8 whole entry): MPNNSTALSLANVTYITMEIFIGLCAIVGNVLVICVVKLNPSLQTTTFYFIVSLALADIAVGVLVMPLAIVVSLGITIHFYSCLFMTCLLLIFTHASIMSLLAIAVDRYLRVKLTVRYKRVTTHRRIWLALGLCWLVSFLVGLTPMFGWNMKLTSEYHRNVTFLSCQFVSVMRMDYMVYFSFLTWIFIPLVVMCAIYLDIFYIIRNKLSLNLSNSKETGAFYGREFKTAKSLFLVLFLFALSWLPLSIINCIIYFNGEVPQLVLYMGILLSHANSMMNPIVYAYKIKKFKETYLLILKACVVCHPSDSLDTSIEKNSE

Adenosine receptor A2b = target: T4, Adenosine receptor A2b (Mus musculus, UniProt Q60614); assay: (§2) Inhibition against A2B-Adenosine Receptor in mouse NIH 3T3 fibroblast cell membranes (functional antagonist activity); assay type: cell-based
T4 sequence (Q60614 whole entry): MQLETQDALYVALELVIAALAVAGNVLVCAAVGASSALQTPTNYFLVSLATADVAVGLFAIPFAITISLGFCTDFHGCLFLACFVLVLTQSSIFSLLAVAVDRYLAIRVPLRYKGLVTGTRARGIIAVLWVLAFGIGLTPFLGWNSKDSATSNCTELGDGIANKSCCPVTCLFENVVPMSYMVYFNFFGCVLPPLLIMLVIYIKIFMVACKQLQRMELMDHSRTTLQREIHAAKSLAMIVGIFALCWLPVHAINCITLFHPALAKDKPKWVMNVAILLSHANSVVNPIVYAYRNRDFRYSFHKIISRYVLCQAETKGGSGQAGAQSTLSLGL
Procedure, shortened: (§3)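 Adenylate cyclase assay measuring antagonism of NECA-stimulated AC in rat PC12 membranes (A2A) or NIH 3T3 fibroblast membranes (A2B). KB was obtained from the Schild equation, using the ratio of NECA EC50 values with and without antagonist.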

Adenosine receptor A2a [4] = target: T2, Adenosine receptor A2a; assay: (§4) Inhibition against A2A-Adenosine Receptor of rat PC12 cell membranes (functional antagonist activity); assay type: cell-based, PC-12
Procedure, shortened: as §3

[5] = target: T5, Adenosine receptor A2b (Mus musculus) (UniProt Q60614); assay: as §2; assay type: cell-based
T5 sequence (whole entry): T4 sequence (Q60614 whole entry)
Procedure, shortened: as §3

[6] = target: T6, Adenosine receptor A1 (Rattus norvegicus) (UniProt P25099); assay: as §1
T6 sequence (whole entry): T1 sequence (P25099 whole entry)

[7] = target: Adenosine receptor A2a (Rattus norvegicus) (UniProt P30543); assay: as §4; assay type: cell-based; details: PC-12
[8] = Water solubility was determined.; assay type: ADME
Procedure, shortened: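 A saturated aqueous solution was prepared and the undissolved residue filtered off. The filtrate was diluted with water and its UV absorbance read at λmax. Concentration was calculated from a previously determined calibration curve for each compound.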

[9] = target: T7, Adenosine receptor A3 (Homo sapiens) (UniProt P0DMS8); assay: Percent displacement against human Adenosine A3 receptor expressed in HEK293 cells by displacing [125I]AB-MECA at 10 uM; assay type: cell-based
T7 sequence (whole entry): T3 sequence (P0DMS8 whole entry)

[10] = Water solubility of the compound; assay type: ADME; details: read-out: S
[11] = target: T6, Adenosine receptor A1 (Rattus norvegicus); assay: Percent displacement of [3H]CHA from Adenosine A1 receptor of rat brain cortical membrane at 30 uM
Procedure, shortened: (§5)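 Single-concentration inhibition of [3H]CHA binding to rat cerebral cortical membrane A1 receptors, reported as percent displacement at the stated test concentration. Nonspecific binding was determined with 10 μM 2-chloroadenosine.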

[12] = target: T5, Adenosine receptor A2b (Mus musculus); assay: Inhibition against A2B-Adenosine Receptor in mouse NIH 3T3 fibroblast cell membranes; assay type: cell-based
Procedure, shortened: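 Functional adenylate cyclase assay in NIH 3T3 fibroblast cell membranes: test compounds antagonize NECA-induced stimulation of AC (cAMP accumulation). K_B is calculated with the Schild equation from the ratio of NECA EC50 values with and without antagonist.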

[13] = target: Adenosine receptor A2a (Rattus norvegicus) (UniProt P30543); assay: Binding affinity against Adenosine A2A receptor by displacement of [3H]CGS-21680 radioligand in rat brain striatal membrane at 30 uM; assay type: cell membranes
Procedure, shortened: (§6)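 Single-concentration inhibition of [3H]CGS21680 binding to rat striatal membrane A2A receptors, reported as percent displacement at the stated test concentration. Nonspecific binding was defined with 20 μM 2-chloroadenosine.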

[14] = target: T6, Adenosine receptor A1 (Rattus norvegicus); assay: Percent displacement of [3H]CHA from Adenosine A1 receptor of rat brain cortical membrane at 3 uM
Procedure, shortened: as §5

[15] = target: Adenosine receptor A2a (Rattus norvegicus) (UniProt P30543); assay: Percent displacement of [3H]CGS-21680 from Adenosine A2A receptor of rat brain striatal membrane at 30 uM
Procedure, shortened: as §6

[16] = target: T6, Adenosine receptor A1 (Rattus norvegicus); assay: Percent displacement of [3H]CHA from Adenosine A1 receptor of rat brain cortical membrane at 10 uM
Procedure, shortened: as §5

[17] = target: T7, Adenosine receptor A3 (Homo sapiens); assay: Percent displacement against human recombinant Adenosine A3 receptor expressed in HEK293 cells by displacing [125I]AB-MECA at 100 uM; assay type: cell-based
[18] = target: T6, Adenosine receptor A1 (Rattus norvegicus); assay: Percent displacement of [3H]CHA from Adenosine A1 receptor of rat brain cortical membrane at 250 uM
Procedure, shortened: as §5

Adenosine receptor A2a (Rattus norvegicus), sequence (P30543 whole entry): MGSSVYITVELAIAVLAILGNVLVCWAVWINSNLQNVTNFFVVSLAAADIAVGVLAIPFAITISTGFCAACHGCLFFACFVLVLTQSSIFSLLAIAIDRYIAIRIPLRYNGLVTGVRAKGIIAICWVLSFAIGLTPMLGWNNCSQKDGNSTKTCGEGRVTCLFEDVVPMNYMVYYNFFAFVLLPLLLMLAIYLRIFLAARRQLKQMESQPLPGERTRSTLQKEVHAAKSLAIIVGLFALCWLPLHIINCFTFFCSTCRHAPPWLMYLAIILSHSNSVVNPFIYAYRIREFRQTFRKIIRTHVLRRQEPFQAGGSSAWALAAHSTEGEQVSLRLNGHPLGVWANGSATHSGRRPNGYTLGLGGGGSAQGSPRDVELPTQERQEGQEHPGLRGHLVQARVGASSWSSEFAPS
T2 sequence (P30543 whole entry): as above

| SMILES | Ki (Adenosine receptor A1 [1]) | Ki (Adenosine receptor A2a [2]) | other results |
| --- | --- | --- | --- |
| CC[C@H]1CN2C(=O)N(C)c3nc(-c4ccccc4)n(C)c3C2=N1 | 4.7 µM | 16.2 µM | – |
| Cn1c(-c2ccccc2)nc2c1C1=NCCN1C(=O)N2 | 1.83 µM | 11.9 µM | KB (Adenosine receptor A1 [3]): 500 nM; Ki (Adenosine receptor A3): 0.047 µM; KB (Adenosine receptor A2b): 7 µM; KB (Adenosine receptor A2a [4]): 17.2 µM |
| Cn1cnc2c1C1=NCCN1C(=O)N2 | 65.5 µM | 40.9 µM | – |
| CN1C(=O)N2CCCN=C2c2c1ncn2C | 43.2 µM | 28.5 µM | – |
| Cn1c(=O)c2c(ncn2C)n(C)c1=O | – | – | Kb [5]: 25 µM |
| CC[C@H]1CN2C(=O)N(C)c3[nH]c(-c4ccccc4)nc3C2=N1 | 0.115 µM | 3.33 µM | Kb [6]: 0.063 µM; Kb [7]: 4.3 µM; Kb [5]: 7.6 µM |
| Cn1c(=O)c2[nH]c(-c3ccccc3)nc2n(C)c1=O [8-PHENYL THEOPHYLLINE] | – | 0.83 µM | – |
| CN1C(=O)N2CCN=C2c2c1ncn2C | 79.6 µM | 20.7 µM | solubility [8]: 1210 mM (≈ 248000 µg/mL); Displacement [9]: 40% |
| Cn1c(=O)c2nc(/C=C/c3ccccc3)[nH]c2n(C)c1=O | – | – | solubility [10]: 0.00022 mM (≈ 0.0621 µg/mL) |
| Cn1cnc2c1C1=NCCN1C(=O)N2Cc1ccccc1 | – | 16.1 µM | Displacement [11]: 24% |
| CCC1CN2C(=O)N(C)c3[nH]c(-c4ccccc4)nc3C2=N1 (configuration not stated) | 0.265 µM | 3.1 µM | – |
| CC[C@@H]1CN2C(=O)N(C)c3nc(-c4ccccc4)[nH]c3C2=N1 | 0.44 µM | 2.1 µM | Kb [6]: 0.43 µM; Kb [7]: 2.5 µM; Kb [5]: 2.1 µM |
| Cn1c(=O)[nH]c2nc(-c3ccccc3)n(C)c2c1=O | – | – | Kb [6]: 0.32 µM; Kb [7]: 5.7 µM; Kb [5]: 5.2 µM |
| Cn1c(=O)c2c(nc(/C=C/c3ccccc3)n2C)n(C)c1=O | – | – | solubility [10]: 0.0028 mM (≈ 0.83 µg/mL) |
| CC[C@@H]1CN2C(=O)N(C)c3[nH]c(/C=C/c4ccccc4)nc3C2=N1 | 0.95 µM | 0.89 µM | Ki (Adenosine receptor A3): 0.64 µM |
| CN1C(=O)N2CCN=C2c2c1nc(-c1ccccc1)n2C | 9.7 µM | 20.3 µM | solubility [10]: 1.45 mM (≈ 408 µg/mL); Ki (Adenosine receptor A3): 3.33 µM |
| CC[C@H]1CN2C(=O)N(C)c3nc(/C=C/c4ccccc4)n(C)c3C2=N1 | 14.9 µM | 0.424 µM | Kb [6]: 33 µM; Kb [7]: 1 µM; Kb [5]: 3.7 µM; Ki (Adenosine receptor A3): 30.6 µM |
| Cn1c(=O)c2[nH]cnc2n(C)c1=O.O [THEOPHYLLINE] | – | – | Kb [12]: 16 µM; solubility [10]: 44.4 mM |

| SMILES | Ki (Adenosine receptor A1 [1]) | Ki (Adenosine receptor A2a [2]) | other results |
| --- | --- | --- | --- |
| CC[C@@H]1CN2C(=O)N(C)c3nc(-c4ccccc4)n(C)c3C2=N1 | 17.5 µM | 36.3 µM | – |
| CC[C@@H]1CN2C(=O)N(C)c3ncn(C)c3C2=N1 | 75.5 µM | 28.3 µM | – |
| CC1CN=C2c3c(ncn3C)N(C)C(=O)N21 (configuration not stated) | 59 µM | 64.6 µM | – |
| CN1C(=O)N2CCCCC/N=C\2c2c1ncn2C | 60.3 µM | 51 µM | – |
| CN1C(=O)N2CCCN=C2c2c1nc(Cl)n2C | 10.5 µM | 11.9 µM | – |
| C[C@@H]1CN2C(=O)N(C)c3ncn(C)c3C2=N1 | – | – | Displacement [13]: 12%; Displacement [14]: 14% |
| C[C@H]1CN2C(=O)N(C)c3ncn(C)c3C2=N1 | – | – | Displacement [15]: 46%; Displacement [16]: 10% |
| C[C@H]1CN=C2c3c(ncn3C)N(C)C(=O)N21 | 70 µM | 12 µM | – |
| CCC1CN2C(=O)N(C)c3ncn(C)c3C2=N1 (configuration not stated) | – | 16.2 µM | Displacement [17]: 28%; Displacement [18]: 46% |
| Cn1c(=O)c2c(nc(-c3ccccc3)n2C)n(C)c1=O | – | – | solubility [10]: 0.487 mM (≈ 132 µg/mL) |
| CCCn1c(=O)[nH]c(=O)c2nc[nH]c21 | – | – | Kb [12]: 18 µM |
| CC[C@H]1CN2C(=O)N(C)c3ncn(C)c3C2=N1 | – | 10.9 µM | Displacement [18]: 50% |
| CC[C@@H]1CN2C(=O)N(C)c3nc(/C=C/c4ccccc4)n(C)c3C2=N1 | 21.7 µM | 0.547 µM | Ki (Adenosine receptor A3): 1.7 µM |
| CC[C@H]1CN2C(=O)N(C)c3[nH]c(/C=C/c4ccccc4)nc3C2=N1 | 0.73 µM | 0.67 µM | – |
| C[C@@H]1CN=C2c3c(ncn3C)N(C)C(=O)N21 | 23 µM | 50.4 µM | – |
| CN1C(=O)N2CCCCN=C2c2c1ncn2C | 19.8 µM | 18.5 µM | – |
| CCC1CN2C(=O)N(C)c3nc(-c4ccccc4)n(C)c3C2=N1 (configuration not stated) | 6.1 µM | 19.2 µM | Displacement [9]: 17% |
